Compounds with a hit are over-represented: about 1.8% of the library has one in this group of screens.
MC4R barr agon – agonists of human melanocortin 4 receptor (MC4R) beta-arrestin; U2OS MC4R beta-arrestin complementation, luminescence; percent of melanotan II response, DMSO zero; activation, % at 8.9 µM; 360,000 tested, 0.98% active; AID 540308;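 active = activation above a per-plate cutoff, the mean activation of sample wells on that plate plus 3 SD, cut at about 8% in these data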
TLR4-MyD88 BLA – TLR4-MyD88 interaction inhibition in cells; HeLa CL3-4 TLR4/MyD88 BLA complementation, FRET ratio; inhibition, % at 8.4 µM; 200,000 tested, 0.18% active; AID 861; in the data active = inhibition above about 25%;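 note: 0% = vehicle and 100% = reference inhibitor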
TLR9-MyD88 block – inhibitors of human TLR9-MyD88 binding | inhibition, % at 4.98 µM | CHO BLA complementation TLR9-MyD88, CCF4 FRET ratio | 340,000 tested, 0.21% active | Q9NR96+Q99836;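 active = inhibition above the mean over all tested compounds plus 3 SD, cut at about 21% in these data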;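 note: 0% = DMSO only wells and 100% = clavulanate BLA inhibitor control wells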
MC4R antagonist – blocks human MC4R cAMP signaling; MC4R-expressing cells, MTII-stimulated cAMP, LANCE TR-FRET; P32245; inhibition, % at 6.5 µM; AID 540295; 360,000 tested, 0.48% active;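 active = inhibition above its plate's cutoff, the mean of tested wells on that plate plus 3 SD, cut at about 29% in these data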;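 note: 0% = Melanotan II alone and 100% = Melanotan II plus saturating MCL0020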
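Test system: U2OS cells stably expressing human melanocortin 4 receptor (MC4R); also added: Melanotan II challenge; compound: 6.5 µM single dose; timing: 30-min compound preincubation, 1-h Melanotan II challenge, 1-h detection, room temperature; signal: Eu-cAMP/anti-cAMP TR-FRET, emission 671 nm; repeats: one well per compound, no replicates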
NOD2 RIPK2 PPI – inhibitors of human NOD2-RIPK2 interaction; O43353; AID 624267; 360,000 tested, 0.38% active; CHO BLA complementation NOD2-RIPK2, CCF4 ratio; inhibition, % at 4.98 µM; in the data active = inhibition above about 21%;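 note: 0% = vehicle only and 100% = reference blocker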
The depositor's hits bear a star.

How did Cc1ccc(C(=O)Oc2coc(CSc3nnc(NC(=O)c4cccs4)s3)cc2=O)cc1 do in these assays?
MC4R barr agon: 9.2*; TLR4-MyD88 BLA: -14; TLR9-MyD88 block: -5; MC4R antagonist: 8; NOD2 RIPK2 PPI: 1

Results for OC(CN1CCN(C(c2ccccc2)c2ccccc2)CC1)c1ccccc1 (centres undefined) ?
MC4R barr agon: 10.0*; TLR9-MyD88 block: 4; MC4R antagonist: 21; NOD2 RIPK2 PPI: 8

How did CCN(CCCNC(=O)Cn1ncc2c(=O)oc3ccccc3c21)c1cccc(C)c1 do in these assays?
MC4R barr agon: 9.4*; TLR4-MyD88 BLA: 8; TLR9-MyD88 block: -1; MC4R antagonist: 7; NOD2 RIPK2 PPI: 3

How did COc1ccc(C(=O)/C=C/c2cn(CN3CCN(C)CC3)c3ccccc23)cc1 do in these assays?
MC4R barr agon: -1; TLR4-MyD88 BLA: 18; TLR9-MyD88 block: 12; MC4R antagonist: 2; NOD2 RIPK2 PPI: 21*

Results for N#Cc1cc(-c2ccccc2)nc(Oc2ccccc2)n1 ?
MC4R barr agon: -2; TLR4-MyD88 BLA: -6; TLR9-MyD88 block: -4; MC4R antagonist: 7; NOD2 RIPK2 PPI: 4

Results for COc1cc(-c2cc(NC(C)=O)c3ncc(-c4ccccc4)n3c2)cc(OC)c1OC ?
MC4R barr agon: 4; MC4R antagonist: 24; NOD2 RIPK2 PPI: -1

How did CO/C(N)=C(\C#N)N=Cc1ccccc1Cl do in these assays?
MC4R barr agon: -1; TLR4-MyD88 BLA: 4; TLR9-MyD88 block: 14; MC4R antagonist: 2; NOD2 RIPK2 PPI: -5

What do the screens show for `Cc1cc(C(C)(C)C)cc(C)c1S(=O)(=O)N1CC(=O)Nc2ccccc21`?
MC4R barr agon: 8.7*; TLR9-MyD88 block: -13; MC4R antagonist: 7; NOD2 RIPK2 PPI: 5

How did Cc1cccc(NC(=O)C2(c3ccccc3)CCOCC2)c1 do in these assays?
MC4R barr agon: -1; TLR4-MyD88 BLA: 9; TLR9-MyD88 block: -9; MC4R antagonist: -1; NOD2 RIPK2 PPI: 7

How did COc1ccc2[nH]c3c(=O)n(/N=C/[C@H]4C(C)C=C(C)CC4C)c(=O)[nH]c3c2c1 (some centres undefined) do in these assays?
MC4R barr agon: 8.3*; TLR4-MyD88 BLA: -38; TLR9-MyD88 block: 1; MC4R antagonist: 20; NOD2 RIPK2 PPI: 1

Results for O=C(c1ccc(COc2ccc(Cl)cc2)o1)N1N=C(C(F)F)CC1(O)C(F)F (centres undefined) ?
MC4R barr agon: 8.7*; TLR4-MyD88 BLA: -3; TLR9-MyD88 block: 15; MC4R antagonist: -5; NOD2 RIPK2 PPI: -6

Results for Cc1ccc(N(NC(=O)C(O)(c2ccccc2)c2ccccc2)C(=O)CCl)cc1 ?
MC4R barr agon: 10*; TLR4-MyD88 BLA: 7; TLR9-MyD88 block: -3; MC4R antagonist: 27; NOD2 RIPK2 PPI: -3

What do the screens show for `Cc1ccc(C(O)(C(=O)NN(C(=O)c2ccccc2)c2ccccc2)c2ccc(C)cc2)cc1`?
MC4R barr agon: 8.3*; TLR4-MyD88 BLA: -6; TLR9-MyD88 block: 5; MC4R antagonist: 5; NOD2 RIPK2 PPI: 6

What do the screens show for `CC(=O)Nc1ccc(/C(C)=N\NC(=O)c2ccc(-c3ccccc3)cc2)cc1`?
TLR4-MyD88 BLA: -4

How did O=C(CN1C(=O)S/C(=C\c2ccccc2)C1=O)NNC(=O)c1ccccc1O do in these assays?
MC4R barr agon: 0; TLR4-MyD88 BLA: 2; TLR9-MyD88 block: -2; MC4R antagonist: 13; NOD2 RIPK2 PPI: -7

How did O=C1CN(C(=O)C2CCC(=O)N(CCc3ccc(Cl)cc3)C2)CCN1 (centres undefined) do in these assays?
MC4R barr agon: -3; TLR9-MyD88 block: -1; MC4R antagonist: 3; NOD2 RIPK2 PPI: -9

Results for COc1ccc(NC(=O)c2ccco2)cc1NC(=O)c1ccccc1F ?
MC4R barr agon: 9.4*; TLR9-MyD88 block: -9; MC4R antagonist: 3; NOD2 RIPK2 PPI: 3

How did CC1=C/C(=N\OS(=O)(=O)c2ccccc2)C(C(C)C)=CC1=O do in these assays?
MC4R barr agon: 31*; TLR4-MyD88 BLA: 9; TLR9-MyD88 block: -6; MC4R antagonist: 45*; NOD2 RIPK2 PPI: 16

Results for COc1ccc(C2/C=C\CN(C(=O)C3CCCC3)[C@H](Cc3ccccc3)C(=O)N2Cc2ccc(F)cc2)cc1 (some centres undefined) ?
MC4R barr agon: 0; TLR9-MyD88 block: 2; MC4R antagonist: 8; NOD2 RIPK2 PPI: 0
